From publication PMC8324497 (Cell Reports Medicine, 2021)

Assays:
[1] = test system: U-2932; assay: Cell viability MTS assay; format: cell-based; details: Homo sapiens, U2932, read-out: IC50 mean values
Summary of the method: (§1)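 Lymphoma suspension lines were grown in RPMI 1640 with 10–20% heat-inactivated FBS, 1% L-glutamine and penicillin-streptomycin at 37°C, 5% CO2. Cells were plated at 25,000/100 μL (96-well) or 250,000/mL (24-well) with DMSO 0.1% vehicle or rising compound concentrations for 24–72 h. MTS reagent was added at 1:5 and absorbance read at 490 nm. IC50 was taken from three independent experiments (mean ± SD).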

[2] = test system: EB1; assay: Cell viability MTS assay; format: cell-based; details: Homo sapiens, EB1, read-out: IC50 mean values
Summary of the method: as §1

[3] = test system: JVM-2; assay: Cell viability MTS assay; format: cell-based; details: Homo sapiens, JVM-2, read-out: IC50 mean values
Summary of the method: as §1

[4] = test system: SK-MEL-2; assay: Cell proliferation assay; format: cell-based; details: Homo sapiens, SK-MEL-2, 72 h
[5] = test system: TMD8; assay: Cell viability MTS assay; format: cell-based; details: Homo sapiens, TMD8, read-out: IC50 mean values
Summary of the method: as §1

[6] = test system: ERK1/2 kinases; assay: Primary kinome screening, panel of 335 kinases; format: biochemical; details: 1.0 μM
Summary of the method: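 Radiometric profiling against 335 purified serine/threonine, tyrosine and lipid kinases at a single fixed test-compound concentration of 1 uM. Residual activity (%) = 100 × (cpm of compound − low control)/(high control − low control).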

- IC50 [4]: 3 nM
- kinase selectivity [6]: selective inhibition of ERK1/2 kinases
Structure (SMILES): Cc1cnc(NC2CCOCC2)nc1-n1cnc(C(=O)NC(CN)c2cc(F)cc(Cl)c2)c1 (stereo not drawn) [ASN007, N-(2-amino-1-(3-chloro-5-fluorophenyl)ethyl)-1-(5-methyl-2-((tetrahydro-2H-pyran-4-yl)amino)pyrimidin-4-yl)-1H-imidazole-4-carboxamide]
- IC50 [1]: 2300 nM
- IC50 [2]: > 10000 nM
- IC50 [3]: 5700 nM
- IC50 [5]: 3000 nM
